# Data from ChEMBL document CHEMBL3352456, “Design, synthesis and biological activity of a novel Rutin analogue with improved lipid soluble properties” (Bioorg Med Chem, 2015).
# Active and inactive are the calls of the source. No cut-off for these calls is given here.
# Columns and labels:
# K562 [1] = experiment: Induction of apoptosis in human K562 cells assessed as early apoptotic cells at 5 uM after 3 days by Annexin-V staining-based assay (reference value: 5.41%); assay type: functional
# Nannizzia gypsea [2] = experiment: Antifungal activity against Microsporum gypseum (Bodin) Guiart and Grigorakis IHME 3999 assessed as growth inhibition at 100 ug/ml measured on day 7 by sabouraud dextrose agar diffusion method relative to control; assay type: functional; details: (Bodin) Guiart and Grigorakis IHME 3999, 168 h, read-out: GI
# In short: (§1)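 Dermatophyte strains kept on Sabouraud dextrose agar slants. Mycelium disks (10 mm) from a stationary-phase culture grown at 26 ± 1 °C on cellophane over SDA to log phase, then moved onto SDA containing compound added from DMSO stock at 45 °C (final DMSO 0.1%; DMSO-only controls). Colony diameter measured daily for 7 days. % inhibition = (dex − dex')/dex × 100. Three replicates per concentration; mean of three independent experiments.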
# K562 [3] = experiment: Induction of apoptosis in human K562 cells assessed as early apoptotic cells at 10 uM after 3 days by Annexin-V staining-based assay (reference value: 5.41%); assay type: functional
# [4] = Antioxidant activity assessed as superoxide anion radical scavenging by photochemiluminescence method relative to trolox using formulation containing O/W; assay type: physicochemical
# Trichophyton violaceum [5] = experiment: Antifungal activity against Trichophyton violaceum Malmsten CBS 459.61 assessed as growth inhibition at 100 ug/ml measured on day 7 by sabouraud dextrose agar diffusion method relative to control; assay type: functional; details: Malmsten CBS 459.61, 168 h, read-out: GI; in short: as §1
# Trichophyton tonsurans [6] = experiment: Antifungal activity against Trichophyton tonsurans Malmsten CBS 483.76 assessed as growth inhibition at 100 ug/ml measured on day 7 by sabouraud dextrose agar diffusion method relative to control; assay type: functional; details: Malmsten CBS 483.76, 168 h, read-out: GI; in short: as §1
# Trichophyton rubrum [7] = experiment: Antifungal activity against Trichophyton rubrum (Castellani) Sabouraud IHME 4321 assessed as growth inhibition at 100 ug/ml measured on day 7 by sabouraud dextrose agar diffusion method relative to control; assay type: functional; details: (Castellani) Sabouraud IHME 4321, 168 h, read-out: GI; in short: as §1
# Paraphyton cookei [8] = experiment: Antifungal activity against Nannizzia cajetani Ajello CBS 495.70 assessed as growth inhibition at 100 ug/ml measured on day 7 by sabouraud dextrose agar diffusion method relative to control; assay type: functional; details: Ajello CBS 495.70, 168 h, read-out: GI; in short: as §1
# [9] = test system: Trichophyton mentagrophytes; experiment: Antifungal activity against Trichophyton mentagrophytes (Robin) Blanchard CBS 160.66 assessed as growth inhibition at 100 ug/ml measured on day 7 by sabouraud dextrose agar diffusion method relative to control; assay type: functional; details: (Robin) Blanchard CBS 160.66, 168 h, read-out: GI; in short: as §1
# K562 [10] = experiment: Induction of apoptosis in human K562 cells assessed as dead cells at 5 uM after 3 days by Annexin-V staining-based assay (reference value: 1.29%); assay type: functional
# Paraphyton cookei [11] = experiment: Antifungal activity against Nannizzia cajetani Ajello CBS 495.70 assessed as growth inhibition at 20 ug/ml measured on day 7 by sabouraud dextrose agar diffusion method relative to control; assay type: functional; details: Ajello CBS 495.70, 168 h, read-out: GI; in short: as §1
# K562 [12] = experiment: Induction of apoptosis in human K562 cells assessed as late apoptotic cells at 5 uM after 3 days by Annexin-V staining-based assay (reference value: 5.96%); assay type: functional
# Trichophyton tonsurans [13] = experiment: Antifungal activity against Trichophyton tonsurans Malmsten CBS 483.76 assessed as growth inhibition at 20 ug/ml measured on day 7 by sabouraud dextrose agar diffusion method relative to control; assay type: functional; details: Malmsten CBS 483.76, 168 h, read-out: GI; in short: as §1
# K562 [14] = experiment: Induction of apoptosis in human K562 cells assessed as live cells at 5 uM after 3 days by Annexin-V staining-based assay (reference value: 87.33%); assay type: functional
# Epidermophyton floccosum [15] = experiment: Antifungal activity against Epidermophyton floccosum (Hartz) Langeron and Milochevitch CBS 358.93 assessed as growth inhibition at 100 ug/ml measured on day 7 by sabouraud dextrose agar diffusion method relative to control; assay type: functional; in short: as §1
# [16] = Octanol-water partition coefficient, log P of the compound at 5 mg/20 ml after 30 mins by spectrophotometric analysis; assay type: physicochemical
# In short: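 Octanol and water (pH 6), 20 mL each, stirred 30 min at 25 °C, then centrifuged 10 min at 4,000 rpm. Compound concentration in each phase measured spectrophotometrically at 360 nm. LogP = log of the octanol/water concentration ratio.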
# Nannizzia gypsea [17] = experiment: Antifungal activity against Microsporum gypseum (Bodin) Guiart and Grigorakis IHME 3999 assessed as growth inhibition at 20 ug/ml measured on day 7 by sabouraud dextrose agar diffusion method relative to control; assay type: functional; details: (Bodin) Guiart and Grigorakis IHME 3999, 168 h, read-out: GI; in short: as §1
# Nannizzia gypsea [18] = experiment: Antifungal activity against Nannizzia gypsea (Bodin) Guiart et Grigoraki CBS 286.63 assessed as growth inhibition at 100 ug/ml measured on day 7 by sabouraud dextrose agar diffusion method relative to control; assay type: functional; details: (Bodin) Guiart et Grigoraki CBS 286.63, 168 h, read-out: GI; in short: as §1
# K562 [19] = experiment: Induction of apoptosis in human K562 cells assessed as late apoptotic cells at 10 uM after 3 days by Annexin-V staining-based assay (reference value: 5.96%); assay type: functional
# K562 [20] = experiment: Antiproliferative activity against human K562 cells assessed as cell number after 3 days by Coulter counter; details: K562, 72 h
# Trichophyton rubrum [21] = experiment: Antifungal activity against Trichophyton rubrum (Castellani) Sabouraud IHME 4321 assessed as growth inhibition at 20 ug/ml measured on day 7 by sabouraud dextrose agar diffusion method relative to control; assay type: functional; details: (Castellani) Sabouraud IHME 4321, 168 h, read-out: GI; in short: as §1
# [22] = test system: Trichophyton mentagrophytes; experiment: Antifungal activity against Trichophyton mentagrophytes (Robin) Blanchard CBS 160.66 assessed as growth inhibition at 20 ug/ml measured on day 7 by sabouraud dextrose agar diffusion method relative to control; assay type: functional; details: (Robin) Blanchard CBS 160.66, 168 h, read-out: GI; in short: as §1
# [23] = target: Nuclear factor NF-kappa-B complex (Homo sapiens) (UniProt Q00653+P19838+Q04206); experiment: Inhibition of NF-kappaB (unknown origin)/32P-labeled oligonucleotide interaction at 0.1 to 10 mM after 20 mins by electrophoretic mobility shift assay; assay type: protein-complex assay
# Chain of Nuclear factor NF-kappa-B complex (Homo sapiens) (P19838 whole entry, looked up): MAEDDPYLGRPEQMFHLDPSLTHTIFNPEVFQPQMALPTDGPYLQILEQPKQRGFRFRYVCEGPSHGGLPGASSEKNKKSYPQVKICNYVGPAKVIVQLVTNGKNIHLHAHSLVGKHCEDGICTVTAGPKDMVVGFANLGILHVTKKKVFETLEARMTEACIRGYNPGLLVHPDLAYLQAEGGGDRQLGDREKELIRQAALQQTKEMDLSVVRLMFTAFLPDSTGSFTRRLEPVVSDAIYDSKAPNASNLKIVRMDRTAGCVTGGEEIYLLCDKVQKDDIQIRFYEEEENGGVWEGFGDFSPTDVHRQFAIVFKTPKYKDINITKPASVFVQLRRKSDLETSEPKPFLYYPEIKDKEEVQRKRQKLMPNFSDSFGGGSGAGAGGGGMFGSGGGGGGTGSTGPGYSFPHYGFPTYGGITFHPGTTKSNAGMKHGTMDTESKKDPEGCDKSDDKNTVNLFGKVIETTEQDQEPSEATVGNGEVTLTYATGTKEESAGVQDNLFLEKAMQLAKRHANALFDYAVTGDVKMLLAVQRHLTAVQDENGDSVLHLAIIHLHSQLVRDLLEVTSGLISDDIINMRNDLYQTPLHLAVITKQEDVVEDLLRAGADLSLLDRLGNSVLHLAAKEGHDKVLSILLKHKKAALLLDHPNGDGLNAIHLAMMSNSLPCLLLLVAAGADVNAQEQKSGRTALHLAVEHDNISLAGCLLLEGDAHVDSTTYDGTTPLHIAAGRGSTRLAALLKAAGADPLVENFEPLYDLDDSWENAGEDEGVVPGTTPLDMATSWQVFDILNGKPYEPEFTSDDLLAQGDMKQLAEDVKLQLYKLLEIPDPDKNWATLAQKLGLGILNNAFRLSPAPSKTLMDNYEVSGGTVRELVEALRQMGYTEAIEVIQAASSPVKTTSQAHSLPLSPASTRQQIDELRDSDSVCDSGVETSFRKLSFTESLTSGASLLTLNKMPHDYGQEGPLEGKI
# Chain of Nuclear factor NF-kappa-B complex (Homo sapiens) (Q00653 whole entry, looked up): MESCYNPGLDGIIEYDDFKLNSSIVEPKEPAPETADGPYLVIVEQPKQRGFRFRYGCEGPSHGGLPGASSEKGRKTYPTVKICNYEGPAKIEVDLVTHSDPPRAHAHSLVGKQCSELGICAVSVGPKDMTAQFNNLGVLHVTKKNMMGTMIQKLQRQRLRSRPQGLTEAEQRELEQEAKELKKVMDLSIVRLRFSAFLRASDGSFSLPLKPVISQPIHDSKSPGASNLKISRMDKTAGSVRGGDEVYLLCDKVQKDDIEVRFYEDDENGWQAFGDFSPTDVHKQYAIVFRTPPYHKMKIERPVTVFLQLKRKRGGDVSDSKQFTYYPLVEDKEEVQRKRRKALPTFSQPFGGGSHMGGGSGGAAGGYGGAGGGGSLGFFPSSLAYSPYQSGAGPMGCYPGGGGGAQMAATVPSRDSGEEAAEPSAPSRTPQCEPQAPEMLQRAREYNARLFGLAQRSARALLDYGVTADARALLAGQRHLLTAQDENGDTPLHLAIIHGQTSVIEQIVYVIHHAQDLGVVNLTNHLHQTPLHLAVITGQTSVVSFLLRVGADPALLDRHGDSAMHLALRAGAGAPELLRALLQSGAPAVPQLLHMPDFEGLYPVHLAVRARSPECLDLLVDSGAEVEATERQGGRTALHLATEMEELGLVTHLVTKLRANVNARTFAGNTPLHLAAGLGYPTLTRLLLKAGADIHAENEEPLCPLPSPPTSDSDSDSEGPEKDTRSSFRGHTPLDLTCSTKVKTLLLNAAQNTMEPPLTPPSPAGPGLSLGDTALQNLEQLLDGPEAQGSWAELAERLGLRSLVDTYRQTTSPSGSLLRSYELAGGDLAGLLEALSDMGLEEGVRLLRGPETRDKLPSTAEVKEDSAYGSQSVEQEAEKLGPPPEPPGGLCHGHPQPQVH
# Chain of Nuclear factor NF-kappa-B complex (Homo sapiens) (Q04206 whole entry, looked up): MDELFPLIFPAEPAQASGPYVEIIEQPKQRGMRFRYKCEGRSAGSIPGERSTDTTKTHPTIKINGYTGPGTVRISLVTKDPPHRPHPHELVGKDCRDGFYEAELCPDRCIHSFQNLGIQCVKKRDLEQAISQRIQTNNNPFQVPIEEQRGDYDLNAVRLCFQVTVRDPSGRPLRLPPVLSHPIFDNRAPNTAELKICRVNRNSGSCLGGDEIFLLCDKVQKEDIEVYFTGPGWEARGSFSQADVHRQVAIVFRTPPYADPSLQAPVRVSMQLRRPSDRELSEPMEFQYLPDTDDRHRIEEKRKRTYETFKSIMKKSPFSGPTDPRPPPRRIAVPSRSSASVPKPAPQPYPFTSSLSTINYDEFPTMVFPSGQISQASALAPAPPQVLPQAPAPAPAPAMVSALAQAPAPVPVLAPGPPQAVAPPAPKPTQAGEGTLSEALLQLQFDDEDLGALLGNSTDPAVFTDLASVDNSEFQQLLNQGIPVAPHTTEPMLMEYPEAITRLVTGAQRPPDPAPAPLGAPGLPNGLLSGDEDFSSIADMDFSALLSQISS
# In short: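 Probe was a double-stranded 32P-labelled oligonucleotide (0.25 ng) in buffer of 10% glycerol, 0.05% NP-40, 10 mM Tris-HCl pH 7.5, 50 mM NaCl, 0.5 mM DTT and 10 mM MgCl2. Compound and probe were bound for 20 min at room temperature, then recombinant NF-kappaB p50 was added for a further 20 min. Samples were run on 6% polyacrylamide in 0.25× TBE at 200 V.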
# Trichophyton violaceum [24] = experiment: Antifungal activity against Trichophyton violaceum Malmsten CBS 459.61 assessed as growth inhibition at 20 ug/ml measured on day 7 by sabouraud dextrose agar diffusion method relative to control; assay type: functional; details: Malmsten CBS 459.61, 168 h, read-out: GI; in short: as §1
# [25] = Antioxidant activity assessed as inhibition of AAPH-induced peroxyl radical generation by oxygen radical absorbance capacity assay relative to trolox; assay type: physicochemical
# In short: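 Run at 37 °C and pH 7.4 with fluorescein (85 nM) as the probe and AAPH as the peroxyl radical source. Compounds were dissolved fresh in PBS. Fluorescence read at ex 485/em 538 nm every 5 min for up to 30 min after AAPH addition. Net area under the decay curve (blank minus sample) was calibrated against Trolox at 10–50 μM and given as Trolox equivalents.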
# K562 [26] = experiment: Induction of apoptosis in human K562 cells assessed as apoptotic cells at 5 uM after 3 days by Annexin-V staining-based assay (reference value: 11.37%); assay type: functional
# [27] = Antioxidant activity assessed as superoxide anion radical scavenging by photochemiluminescence method relative to trolox; assay type: physicochemical
# In short: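 Superoxide was generated photochemically from luminol under UV light (351 nm). Lag time (water-soluble, ACW) or integrated light emission over 180 s (lipid-soluble, ACL) was compared with a Trolox standard curve. Samples were centrifuged 5 min at 16000 g and diluted 1:40 in water (ACW) or methanol (ACL). Triplicate determinations.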
# K562 [28] = experiment: Induction of apoptosis in human K562 cells assessed as live cells at 10 uM after 3 days by Annexin-V staining-based assay (reference value: 87.33%); assay type: functional
# K562 [29] = experiment: Induction of apoptosis in human K562 cells assessed as dead cells at 10 uM after 3 days by Annexin-V staining-based assay (reference value: 1.29%); assay type: functional
# [30] = Antifungal activity against Microsporum canis Bodin CBS 4727 assessed as growth inhibition at 20 ug/ml measured on day 7 by sabouraud dextrose agar diffusion method relative to control; assay type: functional; in short: as §1
# K562 [31] = experiment: Induction of apoptosis in human K562 cells assessed as apoptotic cells at 10 uM after 3 days by Annexin-V staining-based assay (reference value: 11.37%); assay type: functional
# Nannizzia gypsea [32] = experiment: Antifungal activity against Nannizzia gypsea (Bodin) Guiart et Grigoraki CBS 286.63 assessed as growth inhibition at 20 ug/ml measured on day 7 by sabouraud dextrose agar diffusion method relative to control; assay type: functional; details: (Bodin) Guiart et Grigoraki CBS 286.63, 168 h, read-out: GI; in short: as §1
# [33] = Antifungal activity against Microsporum canis Bodin CBS 4727 assessed as growth inhibition at 100 ug/ml measured on day 7 by sabouraud dextrose agar diffusion method relative to control; assay type: functional; in short: as §1
# Epidermophyton floccosum [34] = experiment: Antifungal activity against Epidermophyton floccosum (Hartz) Langeron and Milochevitch CBS 358.93 assessed as growth inhibition at 20 ug/ml measured on day 7 by sabouraud dextrose agar diffusion method relative to control; assay type: functional; in short: as §1
compound,measurement,setting,value
CCC(=O)O[C@@H]1[C@@H](OC(=O)CC)[C@H](C)O[C@@H](OC[C@H]2O[C@@H](Oc3c(-c4ccc(O)c(O)c4)oc4cc(O)cc(O)c4c3=O)[C@H](OC(=O)CC)[C@@H](OC(=O)CC)[C@@H]2OC(=O)CC)[C@@H]1OC(=O)CC,Activity,K562 [1],12.35%
same,inhibition of growth at 100 µg/mL,Nannizzia gypsea [2],9.9%
same,Activity,K562 [3],11.64%
same,Activity,[4],3.81 µmol/g
same,inhibition of growth at 100 µg/mL,Trichophyton violaceum [5],15.8%
same,inhibition of growth at 100 µg/mL,Trichophyton tonsurans [6],17.8%
same,inhibition of growth at 100 µg/mL,Trichophyton rubrum [7],4.3%
same,inhibition of growth at 100 µg/mL,Paraphyton cookei [8],3.5%
same,inhibition of growth at 100 µg/mL,[9],5.7%
same,Activity,K562 [10],2.55%
same,inhibition of growth at 20 µg/mL,Paraphyton cookei [11],0.6%
same,Activity,K562 [12],5.35%
same,inhibition of growth at 20 µg/mL,Trichophyton tonsurans [13],5.4%
same,Activity,K562 [14],79.75%
same,growth inhibition (GI),Epidermophyton floccosum [15],inactive
same,logP at 0.5 h,[16],1.09
same,inhibition of growth at 20 µg/mL,Nannizzia gypsea [17],5.4%
same,inhibition of growth at 100 µg/mL,Nannizzia gypsea [18],7.9%
same,Activity,K562 [19],15.82%
same,IC50,K562 [20],7.17 µM
same,inhibition of growth at 20 µg/mL,Trichophyton rubrum [21],3.5%
same,inhibition of growth at 20 µg/mL,[22],0%
same,inhibition,[23],Active
same,inhibition of growth at 20 µg/mL,Trichophyton violaceum [24],10.7%
same,Activity,[25],728.61 µmol/g
same,Activity,K562 [26],17.7%
same,Activity,[27],1232.67 µmol/g
same,Activity,K562 [28],71.2%
same,Activity,K562 [29],1.34%
same,growth inhibition (GI),[30],inactive
same,Activity,K562 [31],27.46%
same,inhibition of growth at 20 µg/mL,Nannizzia gypsea [32],1.9%
same,growth inhibition (GI),[33],0%
same,growth inhibition (GI),Epidermophyton floccosum [34],inactive
